pIC50: −log10 of the molar value. Calls of active or inactive are those of the source. No cut-off for these calls is given here.
Columns and labels:
[1] = organism: Rattus norvegicus; experiment: Relative potency in the rat discriminative stimulus assay, expressed as mg of PCP (= 1.0 mg of compound); type: functional
Summary of the method: (§1)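 Male Fischer-derived CDF rats trained to discriminate PCP (3.0 mg/kg ip, 30 min before session) from saline in a two-choice, discrete-trial avoidance task. In tests, generalization counted if the group averaged ≥90% of 20 trials on the PCP lever. Relative potency versus PCP derived by standard bioassay statistics.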

[2] = organism: Rattus norvegicus; experiment: Inhibitory concentration for [3H]PCP binding to rat brain homogenate relative to PCP
Summary of the method: (§2)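 Freshly prepared rat brain homogenate aliquots incubated 45 min at 4 °C with 7.0 nM [3H]PCP; bound radioligand measured by filtration. Displacement curve for each analogue fitted visually from a log-probit plot to give IC50. PCP run as standard in each assay, and each analogue's IC50 compared with it.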

[3] = organism: Rattus norvegicus; experiment: Ability to displace 7.0 nM [3H]PCP binding to rat brain homogenate relative to PCP (IC50= 270 nM); summary of the method: as §2
[4] = organism: Rattus norvegicus; experiment: Ability to displace 7.0 nM [3H]-PCP binding to rat brain homogenate relative to PCP; summary of the method: as §2
[5] = tested on: Rattus norvegicus; experiment: Relative potency in the rat discriminative stimulus assay, expressed as mg of PCP (= 1.0 mg of compound); Did not generalize to PCP, Produced CNS depression at 56 mg/Kg; type: functional, organism-based
[6] = tested on: Rattus norvegicus; experiment: Relative potency in the rat discriminative stimulus assay, expressed as mg of PCP (= 1.0 mg of compound); Did not generalize to PCP, No activity seen at doses of <=56 mg/Kg; type: functional, organism-based; summary of the method: as §1
[7] = tested on: Rattus norvegicus; experiment: Relative potency in the rat discriminative stimulus assay, expressed as mg of PCP (= 1.0 mg of compound); Did not generalize to PCP, Tonic seizures was observed at 56 mg/Kg; type: functional, organism-based; summary of the method: as §1

SMILES | Relative potency [1] | Relative potency [4] | also measured
Cl.c1ccc(C2(N3CCCCC3)CCCCC2)cc1 [PHENCYCLIDINE HYDROCHLORIDE] | 1 |  | pIC50 [2]: 6.57; Relative potency [3]: 1
c1ccc(CN2CCCCC2)cc1 |  | 0.02 | Relative potency [5]: inactive
c1ccc(C2(N3CCCCC3)CC2)cc1 |  | 0.07 | Relative potency [6]: inactive
Cl.c1ccc(C2(N3CCCCC3)CCC2)cc1 | 0.19 | 0.08 | 
Cl.c1ccc(C2(N3CCCCC3)CCCCCC2)cc1 | 0.06 | 0.23 | 
c1ccc(C2(N3CCCCC3)CCCCCCC2)cc1 |  | 0.72 | Relative potency [7]: inactive
Cl.c1ccc(C2(N3CCCCC3)CCCC2)cc1 | 0.37 | 0.12 | 
